Experimental data as given in ChEMBL document CHEMBL1141408, “Synthesis and antimalarial activity of new isotebuquine analogues” (J Med Chem, 2007).
In brackets after ≈: the same amount, converted by molar mass. Activity calls are given as the source filed them. The calls are words filed in the database; no cut-off is given here.

Tests used:
[1] = Toxicity against murine J774 macrophage cells; type: cell-based; details: mouse
Method in brief: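 Murine J774 monocyte-like macrophage subclone G8, maintained in DMEM with 10% fetal calf serum, 2 mM L-glutamine and 50 µg/mL gentamicin at 37 °C in 5% CO2/95% air. Cells seeded at 1 × 10⁴/well and left 24 h. Drug or solvent control, diluted in medium, then added for 72 h. Viability read by MTS tetrazolium/formazan conversion after 1–2 h at 37 °C.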

Plasmodium falciparum [2] = experiment: Antimalarial activity against chloroquine-resistant Plasmodium falciparum W2; type: functional, organism-based
Method in brief: (§1)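 Compound DMSO stocks were diluted 400-fold in RPMI 1640 with 25 mM Hepes, 32 mM NaHCO₃ and 10% Albumax I, then 2-fold serially over 11 concentrations. Parasites were exposed for 48 h at 37 °C under 5% O₂/5% CO₂/90% N₂, pulsed with [³H]-hypoxanthine for 18 h, and DNA was harvested onto glass filters for scintillation counting. IC50 was derived by nonlinear-regression logistic dose-response fitting.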

Plasmodium falciparum [3] = experiment: Antimalarial activity against chloroquine-resistant Plasmodium falciparum TM91C235; type: functional, organism-based; method in brief: as §1
Plasmodium falciparum [4] = experiment: Antimalarial activity against chloroquine-sensitive Plasmodium falciparum D6; type: functional, organism-based; method in brief: as §1

CC(C)(C)NCc1cc(Nc2ccnc3cc(Cl)ccc23)cc(-c2ccc(Cl)cc2)c1O [TEBUQUINE]
IC50 [1]: 1800 ng/mL (≈ 3860 nM)
IC50 (Plasmodium falciparum [2]): 0.04 ng/mL (≈ 0.0858 nM)
Activity (Plasmodium falciparum [3]): inactive
IC50 (Plasmodium falciparum [4]): 0.1 ng/mL (≈ 0.214 nM)

CC(C)(C)NCc1c(O)cc(Nc2ccnc3cc(Cl)ccc23)cc1-c1ccc(C(F)(F)F)cc1
IC50 (Plasmodium falciparum [2]): 14 ng/mL (≈ 28 nM)
IC50 (Plasmodium falciparum [3]): 73 ng/mL (≈ 146 nM)
IC50 (Plasmodium falciparum [4]): 1.2 ng/mL (≈ 2.4 nM)

CC(C)(C)NCc1cc(Nc2cc[n+]([O-])c3cc(Cl)ccc23)cc(-c2ccc(Cl)cc2)c1O
IC50 [1]: 7200 ng/mL (≈ 14900 nM)
IC50 (Plasmodium falciparum [2]): 0.9 ng/mL (≈ 1.87 nM)
IC50 (Plasmodium falciparum [3]): 2.3 ng/mL (≈ 4.77 nM)
IC50 (Plasmodium falciparum [4]): 1.5 ng/mL (≈ 3.11 nM)

CC(C)(C)NCc1c(Nc2ccnc3cc(Cl)ccc23)cc(O)cc1-c1ccc(Cl)cc1
IC50 [1]: 6100 ng/mL (≈ 13100 nM)
IC50 (Plasmodium falciparum [2]): 0.4 ng/mL (≈ 0.858 nM)
IC50 (Plasmodium falciparum [3]): 1.78 ng/mL (≈ 3.82 nM)
IC50 (Plasmodium falciparum [4]): 0.3 ng/mL (≈ 0.643 nM)

CC(C)(C)NCc1c(O)cc(-c2ccc(C(F)(F)F)cc2)c(CNC(C)(C)C)c1Nc1ccnc2cc(Cl)ccc12
IC50 [1]: 750 ng/mL (≈ 1280 nM)
IC50 (Plasmodium falciparum [2]): 2.8 ng/mL (≈ 4.79 nM)
IC50 (Plasmodium falciparum [3]): 2 ng/mL (≈ 3.42 nM)
IC50 (Plasmodium falciparum [4]): 1.9 ng/mL (≈ 3.25 nM)

CC(C)(C)NCc1c(O)cc(-c2ccc(Cl)cc2)cc1Nc1ccnc2cc(Cl)ccc12
IC50 [1]: 1600 ng/mL (≈ 3430 nM)
IC50 (Plasmodium falciparum [2]): 1.6 ng/mL (≈ 3.43 nM)
IC50 (Plasmodium falciparum [3]): 1.7 ng/mL (≈ 3.64 nM)
IC50 (Plasmodium falciparum [4]): 1.4 ng/mL (≈ 3 nM)

Oc1cc(Nc2ccnc3cc(Cl)ccc23)cc(-c2ccc(Cl)cc2)c1
IC50 (Plasmodium falciparum [2]): 22.4 ng/mL (≈ 58.8 nM)
Activity (Plasmodium falciparum [3]): inactive
IC50 (Plasmodium falciparum [4]): 8.8 ng/mL (≈ 23.1 nM)

CC(C)(C)NCc1c(Nc2ccnc3cc(Cl)ccc23)cc(O)cc1-c1ccc(C(F)(F)F)cc1
IC50 [1]: 11600 ng/mL (≈ 23200 nM)
IC50 (Plasmodium falciparum [2]): 130 ng/mL (≈ 260 nM)
IC50 (Plasmodium falciparum [3]): 63 ng/mL (≈ 126 nM)
IC50 (Plasmodium falciparum [4]): 7.1 ng/mL (≈ 14.2 nM)

CC(C)(C)NCc1c(Nc2cc[n+]([O-])c3cc(Cl)ccc23)cc(O)cc1-c1ccc(Cl)cc1
IC50 (Plasmodium falciparum [2]): 9.2 ng/mL (≈ 19.1 nM)
IC50 (Plasmodium falciparum [3]): 8.8 ng/mL (≈ 18.2 nM)
IC50 (Plasmodium falciparum [4]): 4.3 ng/mL (≈ 8.91 nM)

CC(C)(C)NCc1c(O)cc(-c2ccc(Cl)cc2)c(CNC(C)(C)C)c1Nc1cc[n+]([O-])c2cc(Cl)ccc12
IC50 (Plasmodium falciparum [2]): 9.1 ng/mL (≈ 16 nM)
IC50 (Plasmodium falciparum [3]): 8.5 ng/mL (≈ 15 nM)
IC50 (Plasmodium falciparum [4]): 4.1 ng/mL (≈ 7.22 nM)

CC(C)(C)NCc1c(O)cc(Nc2ccnc3cc(Cl)ccc23)c(CNC(C)(C)C)c1-c1ccc(C(F)(F)F)cc1
IC50 (Plasmodium falciparum [2]): 3.6 ng/mL (≈ 6.15 nM)
IC50 (Plasmodium falciparum [3]): 3 ng/mL (≈ 5.13 nM)
IC50 (Plasmodium falciparum [4]): 1.8 ng/mL (≈ 3.08 nM)

[O-][n+]1ccc(Nc2cc(O)cc(-c3ccc(Cl)cc3)c2)c2ccc(Cl)cc21
IC50 (Plasmodium falciparum [2]): > 1000 ng/mL
IC50 (Plasmodium falciparum [3]): 580 ng/mL (≈ 1460 nM)
IC50 (Plasmodium falciparum [4]): 397 ng/mL (≈ 999 nM)

CC(C)(C)NCc1c(O)cc(Nc2ccnc3cc(Cl)ccc23)c(CNC(C)(C)C)c1-c1ccc(Cl)cc1
IC50 [1]: 2800 ng/mL (≈ 5080 nM)
IC50 (Plasmodium falciparum [2]): 5.3 ng/mL (≈ 9.61 nM)
IC50 (Plasmodium falciparum [3]): 2.5 ng/mL (≈ 4.53 nM)
IC50 (Plasmodium falciparum [4]): 2.8 ng/mL (≈ 5.08 nM)

CC(C)(C)NCc1c(O)cc(-c2ccc(C(F)(F)F)cc2)cc1Nc1ccnc2cc(Cl)ccc12
IC50 [1]: 1700 ng/mL (≈ 3400 nM)
IC50 (Plasmodium falciparum [2]): 2.1 ng/mL (≈ 4.2 nM)
IC50 (Plasmodium falciparum [3]): 1.8 ng/mL (≈ 3.6 nM)
IC50 (Plasmodium falciparum [4]): 1.8 ng/mL (≈ 3.6 nM)

CC(C)(C)NCc1c(O)cc(-c2ccc(Cl)cc2)c(CNC(C)(C)C)c1Nc1ccnc2cc(Cl)ccc12
IC50 [1]: 3600 ng/mL (≈ 6530 nM)
IC50 (Plasmodium falciparum [2]): 2.6 ng/mL (≈ 4.71 nM)
IC50 (Plasmodium falciparum [3]): 2.3 ng/mL (≈ 4.17 nM)
IC50 (Plasmodium falciparum [4]): 2.2 ng/mL (≈ 3.99 nM)

Oc1cc(Nc2ccnc3cc(Cl)ccc23)cc(-c2ccc(C(F)(F)F)cc2)c1
IC50 (Plasmodium falciparum [2]): 300 ng/mL (≈ 723 nM)
IC50 (Plasmodium falciparum [3]): 140 ng/mL (≈ 338 nM)
IC50 (Plasmodium falciparum [4]): 15 ng/mL (≈ 36.2 nM)
